This note sets out measurements from ChEMBL document CHEMBL1157589, “Antifungal 3,5-disubstituted furanones: From 5-acyloxymethyl to 5-alkylidene derivatives” (Bioorg Med Chem, 2010).

Structures are written as SMILES. Values after ≈ are worked out from the molar mass of the structure shown.

Holding throughout (type): functional
Assay [1] deals with Pichia kudriavzevii. Kind of assay: Antifungal activity against Candida krusei ATCC 6258 after 24 hrs by microdilution method. Particulars: ATCC 6258, 24 h. Put shortly: (§1)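 Yeasts held on Sabouraud dextrose agar. MIC by NCCLS M27-A broth microdilution in RPMI 1640 with L-glutamine, buffered with 0.165 M MOPS to pH 7.0. Compounds in DMSO (≤2% final), twofold dilutions 500–0.48. Final inoculum 5 × 10³ ± 0.2 cfu mL⁻¹. Incubated at 35 °C; absorbance at 540 nm read at 24 and 48 h. MIC is 80% growth inhibition versus control; run twice in duplicate.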
For orientation: Dilution methods test growth across graded concentrations, often in twofold steps.

Assay [2] has as its system Candida albicans. Kind of assay: Antifungal activity against Candida albicans ATCC 90028 after 24 hrs by microdilution method. Particulars: ATCC 90028, 24 h. Put shortly: as §1
The subject of assay [3] is Candida tropicalis. Put plainly: Antifungal activity against Candida tropicalis 156 after 24 hrs by microdilution method. Particulars: Candida tropicalis, 156, 24 h. The procedure, abridged: as §1
Assay [4] deals with Lichtheimia corymbifera. Kind of assay: Antifungal activity against Absidia corymbifera 272 after 48 hrs by microdilution method. The following applies: Lichtheimia corymbifera, 272, 48 h. Put shortly:
(§2)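 Filamentous strains held on Sabouraud dextrose agar. NCCLS M27-A broth microdilution in RPMI 1640 with L-glutamine and 0.165 M MOPS, pH 7.0. DMSO diluent ≤2% final; twofold dilutions 500–0.48. Inoculum 5 × 10³ ± 0.2 cfu mL⁻¹ final.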

Assay [5] deals with Nakaseomyces glabratus. Put plainly: Antifungal activity against Candida glabrata 20/I after 24 hrs by microdilution method. Put shortly: as §1
Assay [6] relates to Aspergillus fumigatus. Put plainly: Antifungal activity against Aspergillus fumigatus 231 after 48 hrs by microdilution method. The following applies: Aspergillus fumigatus, 231, 48 h. Put shortly:
as §2

In assay [7] the test system is Pichia kudriavzevii. Kind of assay: Antifungal activity against Candida krusei ATCC 6258 after 48 hrs by microdilution method. The following applies: ATCC 6258, 48 h. Put shortly: as §1
Assay [8] concerns Nakaseomyces glabratus. Kind of assay: Antifungal activity against Candida glabrata 20/I after 48 hrs by microdilution method. The procedure, abridged: as §1
Assay [9] concerns Trichosporon beigelii. Put plainly: Antifungal activity against Trichosporon beigelii 1188 after 48 hrs by microdilution method. Particulars: Trichosporon beigelii, 1188, 48 h. Put shortly: as §1
Assay [10] concerns Pichia kudriavzevii. Kind of assay: Antifungal activity against Candida krusei E28 after 48 hrs by microdilution method. Particulars: E28, 48 h. Put shortly:
as §1

Assay [11] has as its system Aspergillus fumigatus. Put plainly: Antifungal activity against Aspergillus fumigatus 231 after 24 hrs by microdilution method. Particulars: Aspergillus fumigatus, 231, 24 h. The procedure, abridged:
as §2

Assay [12] concerns Clavispora lusitaniae. Kind of assay: Antifungal activity against Candida lusitaniae 2446/I after 48 hrs by microdilution method. The procedure, abridged: as §1
For assay [13], the system named is Trichophyton mentagrophytes. Kind of assay: Antifungal activity against Trichophyton mentagrophytes 445 after 120 hrs by microdilution method. Particulars: Trichophyton mentagrophytes, 445, 120 h. Put shortly:
(§3)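 Dermatophyte held on Sabouraud dextrose agar. M27-A microdilution in MOPS-buffered (0.165 M, pH 7.0) RPMI 1640 with L-glutamine. DMSO ≤2% final; twofold dilutions 500–0.48. Inoculum 5 × 10³ ± 0.2 cfu mL⁻¹ final. Incubated at 35 °C; MIC read visually at 72 and 120 h as 80% inhibition of control growth; determined twice in duplicate.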

Assay [14] deals with Pichia kudriavzevii. Put plainly: Antifungal activity against Candida krusei E28 after 24 hrs by microdilution method. The following applies: E28, 24 h. The procedure, abridged: as §1
Assay [15] deals with Candida parapsilosis. Put plainly: Antifungal activity against Candida parapsilosis ATCC 22019 after 24 hrs by microdilution method. The following applies: Lodderomyces parapsilosis, ATCC 22019, 24 h. The procedure, abridged:
as §1

The subject of assay [16] is Candida albicans. Put plainly: Antifungal activity against Candida albicans ATCC 90028 after 48 hrs by microdilution method. Particulars: ATCC 90028, 48 h. The procedure, abridged: as §1
For assay [17], the system named is Clavispora lusitaniae. Put plainly: Antifungal activity against Candida lusitaniae 2446/I after 24 hrs by microdilution method. The procedure, abridged:
as §1

Assay [18] concerns Candida albicans. Kind of assay: Antifungal activity against Candida albicans ATCC 44859 after 48 hrs by microdilution method. Particulars: ATCC 44859, 48 h. The procedure, abridged: as §1
In assay [19] the test system is Candida parapsilosis. Kind of assay: Antifungal activity against Candida parapsilosis ATCC 22019 after 48 hrs by microdilution method. The following applies: Lodderomyces parapsilosis, ATCC 22019, 48 h. Put shortly:
as §1

The subject of assay [20] is Candida tropicalis. Put plainly: Antifungal activity against Candida tropicalis 156 after 48 hrs by microdilution method. Particulars: Candida tropicalis, 156, 48 h. The procedure, abridged: as §1
Assay [21] has as its system Trichosporon beigelii. Put plainly: Antifungal activity against Trichosporon beigelii 1188 after 24 hrs by microdilution method. Particulars: Trichosporon beigelii, 1188, 24 h. The procedure, abridged:
as §1

In assay [22] the test system is Candida albicans. Put plainly: Antifungal activity against Candida albicans ATCC 44859 after 24 hrs by microdilution method. Particulars: ATCC 44859, 24 h. Put shortly:
as §1

Assay [23] relates to Lichtheimia corymbifera. Put plainly: Antifungal activity against Absidia corymbifera 272 after 24 hrs by microdilution method. Particulars: Lichtheimia corymbifera, 272, 24 h. The procedure, abridged: as §2
The test system of assay [24] is Trichophyton mentagrophytes. Kind of assay: Antifungal activity against Trichophyton mentagrophytes 445 after 72 hrs by microdilution method. Particulars: Trichophyton mentagrophytes, 445, 72 h. The procedure, abridged:
as §3

Regarding `COc1ccc(OCC2C=C(c3ccc(Br)cc3)C(=O)O2)cc1` (stereo unspecified), the MIC80 in the assay on Pichia kudriavzevii [1] came out at 7.81 µM (≈ 2.93 µg/mL); against Candida albicans [2], 1.95 µM (≈ 0.732 µg/mL); against Candida tropicalis [3], 7.81 µM (≈ 2.93 µg/mL); in the assay with Lichtheimia corymbifera [4] it was 62.5 µM (≈ 23.5 µg/mL); in the assay on Nakaseomyces glabratus [5] it was 0.97 µM (≈ 0.364 µg/mL); in the assay with Aspergillus fumigatus [6], 7.81 µM (≈ 2.93 µg/mL). The MIC80 against Pichia kudriavzevii [7] was found to be 15.6 µM (≈ 5.86 µg/mL); in the assay on Nakaseomyces glabratus [8] it was 1.95 µM (≈ 0.732 µg/mL); in the assay with Trichosporon beigelii [9], 15.6 µM (≈ 5.86 µg/mL); against Pichia kudriavzevii [10] it was 15.6 µM (≈ 5.86 µg/mL); in the assay with Aspergillus fumigatus [11], 3.9 µM (≈ 1.46 µg/mL); in the assay on Clavispora lusitaniae [12], 7.81 µM (≈ 2.93 µg/mL). Also, the MIC80 in assay [13] turned out to be 1.95 µM (≈ 0.732 µg/mL); in the assay on Pichia kudriavzevii [14] it was 7.81 µM (≈ 2.93 µg/mL); in the assay with Candida parapsilosis [15] it was 7.81 µM (≈ 2.93 µg/mL); in the assay on Candida albicans [16], 7.81 µM (≈ 2.93 µg/mL); in the assay on Clavispora lusitaniae [17], 3.9 µM (≈ 1.46 µg/mL); in the assay with Candida albicans [18], 1.95 µM (≈ 0.732 µg/mL). Also, the MIC80 against Candida parapsilosis [19] is 15.6 µM (≈ 5.86 µg/mL); with Candida tropicalis [20] it was 7.81 µM (≈ 2.93 µg/mL); with Trichosporon beigelii [21], 7.81 µM (≈ 2.93 µg/mL); against Candida albicans [22], 0.97 µM (≈ 0.364 µg/mL); in the assay with Lichtheimia corymbifera [23] it was 31.2 µM (≈ 11.7 µg/mL); in [24] it was 1.95 µM (≈ 0.732 µg/mL).
As for `CC(=O)OCC/C=C1/C=C(c2ccc(Br)cc2)C(=O)O1`, the MIC80 is 500 µM (≈ 169 µg/mL) in the assay on Pichia kudriavzevii [1]; greater than 500 µM in the assay with Candida albicans [2]; greater than 500 µM with Candida tropicalis [3]; 250 µM (≈ 84.3 µg/mL) in the assay with Lichtheimia corymbifera [4]; 250 µM (≈ 84.3 µg/mL) against Nakaseomyces glabratus [5]; greater than 500 µM with Aspergillus fumigatus [6]. The MIC80 against Pichia kudriavzevii [7], in the assay on Nakaseomyces glabratus [8], against Trichosporon beigelii [9], with Pichia kudriavzevii [10], against Aspergillus fumigatus [11] and in the assay with Clavispora lusitaniae [12] was greater than 500 µM each time. The MIC80 is 15.6 µM (≈ 5.27 µg/mL) in assay [13]; 500 µM (≈ 169 µg/mL) in the assay on Pichia kudriavzevii [14]; 250 µM (≈ 84.3 µg/mL) in the assay with Candida parapsilosis [15]; greater than 500 µM in the assay with Candida albicans [16]; greater than 500 µM against Clavispora lusitaniae [17]; 500 µM (≈ 169 µg/mL) against Candida albicans [18]. For the same molecule, the MIC80 is greater than 500 µM with Candida parapsilosis [19]; greater than 500 µM in the assay on Candida tropicalis [20]; greater than 500 µM in the assay with Trichosporon beigelii [21]; 15.6 µM (≈ 5.27 µg/mL) with Candida albicans [22]; 250 µM (≈ 84.3 µg/mL) in the assay on Lichtheimia corymbifera [23]; 15.6 µM (≈ 5.27 µg/mL) in [24].
Take `O=C1OC(COc2cccc(Br)c2)C=C1c1ccc(Br)cc1` (stereo unspecified): the MIC80 came out at 7.81 µM (≈ 3.31 µg/mL) in the assay with Pichia kudriavzevii [1]; 3.9 µM (≈ 1.65 µg/mL) against Candida albicans [2]; 7.81 µM (≈ 3.31 µg/mL) against Candida tropicalis [3]; 62.5 µM (≈ 26.5 µg/mL) against Lichtheimia corymbifera [4]; 1.95 µM (≈ 0.827 µg/mL) in the assay with Nakaseomyces glabratus [5]; 15.6 µM (≈ 6.62 µg/mL) in the assay on Aspergillus fumigatus [6]. For the same molecule, the MIC80 in the assay on Pichia kudriavzevii [7] was 15.6 µM (≈ 6.62 µg/mL); in the assay with Nakaseomyces glabratus [8], 1.95 µM (≈ 0.827 µg/mL); in the assay on Trichosporon beigelii [9], 62.5 µM (≈ 26.5 µg/mL); against Pichia kudriavzevii [10] it was 15.6 µM (≈ 6.62 µg/mL); against Aspergillus fumigatus [11] it was 3.9 µM (≈ 1.65 µg/mL); with Clavispora lusitaniae [12], 15.6 µM (≈ 6.62 µg/mL). For the same molecule, the MIC80 in assay [13] turned out to be 1.95 µM (≈ 0.827 µg/mL); with Pichia kudriavzevii [14] it was 7.81 µM (≈ 3.31 µg/mL); in the assay with Candida parapsilosis [15], 7.81 µM (≈ 3.31 µg/mL); with Candida albicans [16], 7.81 µM (≈ 3.31 µg/mL); in the assay on Clavispora lusitaniae [17], 7.81 µM (≈ 3.31 µg/mL); against Candida albicans [18], 1.95 µM (≈ 0.827 µg/mL). Further, the MIC80 in the assay with Candida parapsilosis [19] was determined as 31.2 µM (≈ 13.3 µg/mL); in the assay with Candida tropicalis [20], 15.6 µM (≈ 6.62 µg/mL); in the assay with Trichosporon beigelii [21] it was 7.81 µM (≈ 3.31 µg/mL); against Candida albicans [22] it was 0.97 µM (≈ 0.411 µg/mL); against Lichtheimia corymbifera [23], 31.2 µM (≈ 13.3 µg/mL); in [24], 1.95 µM (≈ 0.827 µg/mL).
With `O=C1OC(COc2ccc(O)cc2)C=C1c1ccc(Br)cc1` (stereo unspecified), the MIC80 with Pichia kudriavzevii [1] is 7.81 µM (≈ 2.82 µg/mL); in the assay with Candida albicans [2], 1.95 µM (≈ 0.704 µg/mL); in the assay on Candida tropicalis [3] it was 7.81 µM (≈ 2.82 µg/mL); against Lichtheimia corymbifera [4] it was 62.5 µM (≈ 22.6 µg/mL); against Nakaseomyces glabratus [5], 1.95 µM (≈ 0.704 µg/mL); with Aspergillus fumigatus [6], 7.81 µM (≈ 2.82 µg/mL). The MIC80 with Pichia kudriavzevii [7] was determined as 15.6 µM (≈ 5.64 µg/mL); in the assay with Nakaseomyces glabratus [8], 1.95 µM (≈ 0.704 µg/mL); in the assay on Trichosporon beigelii [9] it was 15.6 µM (≈ 5.64 µg/mL); in the assay on Pichia kudriavzevii [10] it was 15.6 µM (≈ 5.64 µg/mL); with Aspergillus fumigatus [11] it was 1.95 µM (≈ 0.704 µg/mL); against Clavispora lusitaniae [12], 7.81 µM (≈ 2.82 µg/mL). In addition, the MIC80 in [13] was found to be 1.95 µM (≈ 0.704 µg/mL); with Pichia kudriavzevii [14], 7.81 µM (≈ 2.82 µg/mL); in the assay on Candida parapsilosis [15] it was 7.81 µM (≈ 2.82 µg/mL); with Candida albicans [16], 3.9 µM (≈ 1.41 µg/mL); in the assay with Clavispora lusitaniae [17], 3.9 µM (≈ 1.41 µg/mL); in the assay with Candida albicans [18], 1.95 µM (≈ 0.704 µg/mL). The MIC80 against Candida parapsilosis [19] worked out at 15.6 µM (≈ 5.64 µg/mL); in the assay with Candida tropicalis [20], 7.81 µM (≈ 2.82 µg/mL); against Trichosporon beigelii [21], 7.81 µM (≈ 2.82 µg/mL); with Candida albicans [22] it was 0.97 µM (≈ 0.35 µg/mL); with Lichtheimia corymbifera [23] it was 15.6 µM (≈ 5.64 µg/mL); in assay [24], 1.95 µM (≈ 0.704 µg/mL).

As usually defined, the MIC80 is the lowest concentration that inhibits either 80% of growth or 80% of the strains tested, depending on the study. High values mean weaker potency, low ones greater potency.
